From ChEMBL document CHEMBL1926624, “Secondary metabolites from the roots of Neolitsea daibuensis and their anti-inflammatory activity” (J Nat Prod, 2011)
Values after ≈ are worked out from the molar mass of the structure shown.

Assays:
[1] = molecular target: T1, Nitric oxide synthase, inducible (Mus musculus) (UniProt P29477); test: Inhibition of iNOS-mediated NO production in LPS-stimulated mouse RAW264.7 cells after 24 hrs by Griess reagent method relative to control; format: cell-based
T1 sequence (whole entry): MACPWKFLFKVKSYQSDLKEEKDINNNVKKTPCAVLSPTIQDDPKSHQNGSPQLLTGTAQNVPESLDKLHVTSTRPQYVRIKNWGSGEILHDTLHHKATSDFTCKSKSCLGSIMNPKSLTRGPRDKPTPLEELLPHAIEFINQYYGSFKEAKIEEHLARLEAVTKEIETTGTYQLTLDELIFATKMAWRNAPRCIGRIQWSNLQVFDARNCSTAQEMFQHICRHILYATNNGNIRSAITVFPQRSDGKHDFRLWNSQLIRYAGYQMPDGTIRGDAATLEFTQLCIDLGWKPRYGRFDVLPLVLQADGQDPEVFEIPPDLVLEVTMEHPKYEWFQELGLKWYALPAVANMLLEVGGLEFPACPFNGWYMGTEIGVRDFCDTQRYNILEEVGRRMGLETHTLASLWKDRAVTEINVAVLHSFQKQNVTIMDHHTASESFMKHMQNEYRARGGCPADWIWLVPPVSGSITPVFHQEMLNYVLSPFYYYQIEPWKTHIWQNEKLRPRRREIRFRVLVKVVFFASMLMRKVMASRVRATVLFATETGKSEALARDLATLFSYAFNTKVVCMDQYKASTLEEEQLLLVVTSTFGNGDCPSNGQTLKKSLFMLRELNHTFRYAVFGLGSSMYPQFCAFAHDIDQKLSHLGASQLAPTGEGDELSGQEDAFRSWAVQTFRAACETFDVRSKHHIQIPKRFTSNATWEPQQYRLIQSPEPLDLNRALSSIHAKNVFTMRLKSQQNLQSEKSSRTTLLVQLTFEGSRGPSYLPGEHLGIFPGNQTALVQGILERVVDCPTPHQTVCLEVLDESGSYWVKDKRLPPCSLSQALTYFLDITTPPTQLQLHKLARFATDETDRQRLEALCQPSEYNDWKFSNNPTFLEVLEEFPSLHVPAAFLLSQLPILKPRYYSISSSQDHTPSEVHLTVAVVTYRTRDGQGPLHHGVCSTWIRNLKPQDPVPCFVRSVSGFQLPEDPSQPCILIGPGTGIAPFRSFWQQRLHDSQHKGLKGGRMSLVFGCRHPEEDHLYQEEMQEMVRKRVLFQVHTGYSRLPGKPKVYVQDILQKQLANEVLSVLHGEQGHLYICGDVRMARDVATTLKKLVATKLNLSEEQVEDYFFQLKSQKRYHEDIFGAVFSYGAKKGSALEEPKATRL
Summary of the method: (§1)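 RAW 264.7 murine macrophages in DMEM with 10% FCS were grown to confluence for 24 h, then held serum-free for 4 h. Test agent, or 0.1% DMSO vehicle, was given with LPS (200 ng/mL) for 24 h. Supernatant nitrite was measured with Griess reagent (10 min, room temperature) at A550 against a NaNO2 standard curve. % inhibition is relative to vehicle+LPS; Emax at 100 μM; IC50 = concentration giving 50% Emax; n = 4−6.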

[2] = molecular target: T2, Nitric oxide synthase, inducible (Mus musculus, UniProt P29477); test: Inhibition of iNOS-mediated NO production in LPS-stimulated mouse RAW264.7 cells after 24 hrs by Griess reagent method; format: cell-based; summary of the method: as §1
T2 sequence (P29477 whole entry): T1 sequence (whole entry)

[3] = Cytotoxicity against mouse RAW264.7 cells assessed as reduction in cell viability after 3 hrs by alamar blue assay; format: cell-based
Summary of the method: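 Viability was tested in the same RAW 264.7 wells after the supernatant was removed for nitrite. 10% AlamarBlue in DMEM was added and the plates incubated at 37 °C. Absorbance was read at 570/600 nm against cell-free blanks, with LPS+vehicle wells set as 100% viability. CC50 = concentration lowering viability by 50%; mean ± SE.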

RAW264.7 = test: Cytotoxicity against mouse RAW264.7 cells assessed as reduction in cell viability at 50 uM after 3 hrs by alamar blue assay; format: cell-based; conditions: raw264.7, 3 h
[4] = molecular target: T1, Nitric oxide synthase, inducible (Mus musculus); test: Inhibition of iNOS-mediated NO production in LPS-stimulated mouse RAW264.7 cells at 25 uM after 24 hrs by Griess reagent method relative to control; format: cell-based
Summary of the method: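 Confluent RAW 264.7 cells, serum-starved 4 h, received test agent at 25 μM, or 0.1% DMSO vehicle, together with LPS (200 ng/mL) for 24 h. Supernatant nitrite was read by Griess reaction, A550, against a NaNO2 standard curve. Result is maximal inhibition expressed as % of vehicle+LPS nitrite; n = 4−6.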

[5] = Antiinflammatory activity in human neutrophils assessed as inhibition of […] superoxide anion production; format: functional, cell-based; conditions: Neutrophil
[6] = Antiinflammatory activity in human neutrophils assessed as inhibition of fMLP-induced superoxide anion production; format: functional, cell-based; conditions: Neutrophil

For `COc1cc2c([nH]c3ccc(O)cc32)c(Cc2ccc(O)cc2)n1` [DAIBUCARBOLINE A], the Emax [1] was 96.1%, the inhibition [1] was “Dose-dependent effect” and the IC50 [2] was 18.4 µM. It also gave a CC50 at 3 h [3] of 94.8 µM.
With `C=C[C@@]1(C)Cc2occ(C)c2[C@@H]2OC(=O)C(=C)[C@@H]21` [ISOLINDERALACTONE] the Activity (RAW264.7) was “Toxic”, the Emax [4] was 100% and the IC50 [2] was 0.3 µM. The CC50 at 3 h [3] was 66.4 µM.
`C/C1=C\CCC2=C[C@@H](OC2=O)c2c(C)coc2C1` [LINDERALACTONE] showed an IC50 [5] of 8.48 µg/mL (≈ 34.7 µM) and an IC50 [6] of 8.48 µg/mL (≈ 34.7 µM).
For `N=C(NCCC[C@H](N)C(=O)O)N[N+](=O)[O-]` [NITROARGININE], the Emax [1] was 41.2%, the IC50 [2] was 144 µM and the CC50 at 3 h [3] was > 100 µM.
In the case of `N=C(N)NN` [PIMAGEDINE], the Emax [1] is reported as 83.5%, the IC50 [2] is reported as 28.5 µM and the CC50 at 3 h [3] is reported as > 100 µM.
With `COc1cc(O)c2c(=O)c(-c3ccc(O)cc3)coc2c1` [PRUNETIN] the Emax [1] was 94.8%, the IC50 [2] was 10.5 µM and the CC50 at 3 h [3] was > 100 µM.
With `Cc1coc2c1[C@H]1C=C(CC[C@@H]3O[C@@]3(C)C2)C(=O)O1` [PSEUDONEOLINDERANE] the IC50 [5] was 3.21 µg/mL (≈ 12.3 µM) and the IC50 [6] was 3.21 µg/mL (≈ 12.3 µM).
In the case of `COc1cc(O)c2c(c1)O[C@H](c1ccc(O)cc1)CC2=O` [SAKURANETIN], the Emax [1] is reported as 85.2%, the IC50 [2] is reported as 19.6 µM and the CC50 at 3 h [3] is reported as > 100 µM.
